Assay results from different studies.
Compare with care: the assays were run in different laboratories.
Target: Serine/threonine-protein kinase DCLK3 (DCLK3, Homo sapiens, UniProt Q9C098)
Sequence (Q9C098 1-648, as in one of the studies): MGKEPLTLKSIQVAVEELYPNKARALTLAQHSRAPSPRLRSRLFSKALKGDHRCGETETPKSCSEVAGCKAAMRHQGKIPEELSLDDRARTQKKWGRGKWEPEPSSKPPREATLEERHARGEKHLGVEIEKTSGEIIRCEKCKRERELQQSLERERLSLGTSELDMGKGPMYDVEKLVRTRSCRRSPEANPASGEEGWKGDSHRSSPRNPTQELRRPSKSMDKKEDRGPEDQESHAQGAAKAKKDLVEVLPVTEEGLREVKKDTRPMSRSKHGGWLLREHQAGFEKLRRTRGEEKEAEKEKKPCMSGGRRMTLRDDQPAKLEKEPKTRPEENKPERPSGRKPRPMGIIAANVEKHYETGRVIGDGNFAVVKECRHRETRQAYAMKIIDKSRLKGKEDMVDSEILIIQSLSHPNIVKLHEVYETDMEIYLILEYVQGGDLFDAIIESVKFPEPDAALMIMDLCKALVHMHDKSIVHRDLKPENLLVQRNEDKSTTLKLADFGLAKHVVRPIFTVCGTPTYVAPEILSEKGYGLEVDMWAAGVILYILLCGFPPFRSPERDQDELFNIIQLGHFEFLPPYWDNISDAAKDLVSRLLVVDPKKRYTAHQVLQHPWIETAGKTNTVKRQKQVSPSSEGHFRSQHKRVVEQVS

SMILES	effect on	technique	concentration	remaining binding
COc1cnc(Nc2cccc(S(N)(=O)=O)c2)nc1N1CCN(c2ccccc2)CC1	binding	competition with immobilised ligand	1 µM	71%
COc1ccnn2ncc(-c3ccnc(N(C)C)n3)c12	binding	–	1 µM	100%
O=C(N1CCS(=O)(=O)CC1)N1C[C@H](c2ccc(OC(F)(F)F)cc2)C[C@H](c2nc(C3CC3)no2)C1	cell-free assay	competition with immobilised ligand	1 µM	100%
C=CC(=O)N1CCC(C(=O)NCC(=O)N2CCN(c3nc(-c4cnc(N)nc4C(F)F)nc(N4CCOCC4)n3)CC2)CC1	binding	competition with immobilised ligand	1 µM	96%
CNC(=O)c1ccc(Nc2ncc(C(F)(F)F)c(NCc3nccnc3N(C)S(C)(=O)=O)n2)cc1	cell-free assay	competition with immobilised ligand	0.1 µM	67%
CN(C)c1ncc(F)c(-c2cnn3ncccc23)n1	binding	–	1 µM	100%
O=C(c1ccc(Nc2nccc(-c3cc4ccccc4s3)n2)cc1)N1CCC(N2CCCC2)CC1	binding	competition with immobilised ligand	1 µM	45%
CCN1CCN(Cc2ccc(C(=O)Nc3ccc(C)c(Oc4ccc5c(c4)CC(=O)N5)c3)cc2C(F)(F)F)CC1	binding	competition with immobilised ligand	1 µM	100%
COc1ccc2c(c1)O[C@@H](c1ccc(OC)c(OC)c1)C[C@H]2NC(=O)C1(c2ccc3c(c2)OC(F)(F)O3)CC1	cell-free assay	competition with immobilised ligand	1 µM	98%
c1cnn2ncc(-c3ccnc(N4CCC45COC5)n3)c2c1	binding	–	1 µM	100%
O=C(NCC1CCOCC1)c1n[nH]cc1NC(=O)c1c(F)cccc1F	binding	competition with immobilised ligand	1 µM	61%
CC1CCCN1c1nccc(-c2cnn3ncccc23)n1 (stereo not drawn)	binding	–	1 µM	100%
CN([C@@H]1CCc2c(CC(=O)O)c3ccccc3n2C1)S(=O)(=O)c1ccc(F)cc1	cell-free assay	competition with immobilised ligand	1 µM	99%
C[C@@H](c1ccc(-n2cnc3c(N)ncnc32)cc1)N1CCc2nn(C)c(Cc3ccccc3)c2C1=O	binding	competition with immobilised ligand	0.1 µM	85%
O=C(c1ccc(Nc2ncc(Cl)c(-c3ccc(Cl)s3)n2)cc1)N1CCC(N2CCCC2)CC1	binding	competition with immobilised ligand	1 µM	14%
N[C@H]1CCN(c2nccc(-c3cnn4ncccc34)n2)C1	binding	–	1 µM	100%
N#CC1(c2ccccn2)CCN(Cc2cc(C(=O)N3CCCC3)c(=O)n3ccccc23)CC1	cell-free assay	competition with immobilised ligand	1 µM	100%
FC(F)(F)Oc1cccc(-c2cnc3ccc(-c4ccncc4)nn23)c1	cell-free assay	competition with immobilised ligand	5 µM	100%
O=C(NS(=O)(=O)c1ccc(NCC2CCOCC2)c([N+](=O)[O-])c1)c1ccc(N2CCN(Cc3ccc(C(F)(F)F)cc3-c3ccc(Cl)cc3)CC2)cc1Oc1cnc2[nH]ccc2c1	cell-free assay	competition with immobilised ligand	1 µM	93%
Cc1cnc(Nc2ccc(C(=O)N3CCC(N4CCCC4)CC3)cc2)nc1-c1cc2ccccc2s1	binding	competition with immobilised ligand	1 µM	0.5%
C[C@H]1CCN(c2nccc(-c3cnn4ncccc34)n2)C1	binding	–	1 µM	93%
